This is an account of results in ChEMBL document CHEMBL2040832, “Design and synthesis of new (E)-cinnamic N-acylhydrazones as potent antitrypanosomal agents” (Eur J Med Chem, 2012).

In data set [1] the test system is Trypanosoma cruzi. In words: Antitrypanosomal activity against bloodstream form of Trypanosoma cruzi Y trypomastigotes infected in Swiss mouse. Format: functional, organism-based.
Data set [2] deals with Trypanosoma cruzi. The data set is described as follows: Antitrypanosomal activity against Trypanosoma cruzi Tulahuen C2C4 intracellular amastigotes infected in rat L6 cells after 4 days by photometry. The format is functional, organism-based. Particulars: Tulahuen C2C4, L6, 96 h. The procedure, abridged: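 L6 rat myoblasts seeded at 2000 cells/well in RPMI 1640 with 10% FBS and 2 mM L-glutamine; after 24 h infected with 5000 T. cruzi Tulahuen C2C4 LacZ trypomastigotes. At 48 h medium replaced with seven 3-fold serial drug dilutions spanning 0.123 to 90 µg/mL.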

For data set [3], the system named is J774. In words: Cytotoxicity against mouse J774 cells after 18 hrs by MTT assay. Format: cell-based. Particulars: J774, 18 h. The procedure, abridged: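 J774 macrophages plated at 2.5 × 10⁶ cells/mL for 1 h (5% CO₂, 37 °C), non-adherent cells washed off with RPMI 1640. Adherent cells exposed to compounds (0.1–[…]), medium alone or 3% Tween 20 in triplicate for 18 h; MTT added for 4 h, formazan dissolved in DMSO, absorbance at 540 nm; LC₅₀ reported.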

Data set [4] can be described thus: Selectivity index, ratio of IC50 for mouse J774 cells to IC50 for bloodstream form of Trypanosoma cruzi trypomastigote. To be noted: read-out: Ratio IC50. Format: toxicity, cell-based.
Data set [5] concerns the target T1, Cruzipain (Trypanosoma cruzi, UniProt P25779). The data set is described as follows: Inhibition of Trypanosoma cruzi C-terminally truncated cruzain expressed in Escherichia coli using Z-Phe-Arg-AMC as substrate incubated for 5 mins prior to substrate addition by spectrofluorometry. The procedure, abridged: (§1)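 Purified C-terminally truncated cruzain from E. coli (M15 or DH5a), 0.64 nM, in 50 mM sodium phosphate, 100 mM NaCl, 5 mM EDTA, 5 mM DTT, pH 6.5, preincubated with inhibitor 5 min at room temperature before Z-Phe-Arg-AMC. AMC release followed by fluorescence (ex 355, em 460 nm). IC₅₀ by nonlinear regression from ≥7 concentrations giving 20–85% inhibition, relative to uninhibited activity.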

The target in data set [6] is T1, Cruzipain. In words: Inhibition of Trypanosoma cruzi cruzain. The procedure, abridged:
as §1

pIC50: −log10 of the molar value.

T1 sequence (P25779 whole entry, the tested form may be a part): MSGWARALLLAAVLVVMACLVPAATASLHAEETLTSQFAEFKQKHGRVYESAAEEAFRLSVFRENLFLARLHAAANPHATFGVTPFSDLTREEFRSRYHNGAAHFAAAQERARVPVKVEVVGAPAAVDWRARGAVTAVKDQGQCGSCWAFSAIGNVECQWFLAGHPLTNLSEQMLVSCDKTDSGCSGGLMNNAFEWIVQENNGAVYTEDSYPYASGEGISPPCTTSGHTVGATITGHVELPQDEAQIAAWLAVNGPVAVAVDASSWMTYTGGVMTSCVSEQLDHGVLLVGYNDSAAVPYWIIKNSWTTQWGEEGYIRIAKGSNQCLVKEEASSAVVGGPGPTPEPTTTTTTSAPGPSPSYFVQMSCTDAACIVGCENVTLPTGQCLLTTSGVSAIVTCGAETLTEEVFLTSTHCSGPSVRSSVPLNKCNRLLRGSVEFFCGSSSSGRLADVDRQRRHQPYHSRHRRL

As for `O=C(/C=C/c1ccccc1)N/N=C/c1ccccc1`, the pIC50 is < 2.96 in data set [1] and < 4.00 in data set [2].

Consider `O=C(/C=C/c1ccccc1)N/N=C/c1ccc(F)cc1`, for which the pIC50 was < 2.96 in data set [1] and < 4.00 in data set [2].

Consider `O=C(/C=C/c1ccccc1)N/N=C/c1ccc(Cl)cc1`, for which the figures for the pIC50 in data set [1] and in data set [2] were < 2.96 and < 4.00, respectively.

On to `O=C(/C=C/c1ccccc1)N/N=C/c1ccc(Br)cc1`, for which, in data set [1], the pIC50 is < 2.96.

With `O=C(/C=C/c1ccccc1)N/N=C/c1ccc([N+](=O)[O-])cc1`, the pIC50 was < 2.96 in data set [1] and 4.09 in data set [2].

`COc1ccc(/C=N/NC(=O)/C=C/c2ccccc2)cc1`: the pIC50 in data set [1] is < 2.96; in data set [2], < 4.00.

For the compound `O=C(/C=C/c1ccccc1)N/N=C/c1ccc(O)cc1`, the pIC50 in data set [1] was < 2.96; in data set [2] it was < 4.00.

For the compound `O=C(/C=C/c1ccccc1)N/N=C/c1ccccc1O`, the pIC50 was 3.38 in data set [3], 4.28 in data set [5], 5.23 in data set [1] and 5.18 in data set [2]. Moreover, the selectivity ratio in data set [4] was determined as 71.

`O=C(/C=C/c1ccccc1)N/N=C/c1ccc(O)c(O)c1`: the pIC50 in data set [1] is 3.97; in data set [2], < 4.00.

On to `O=C(/C=C/c1ccccc1)N/N=C/c1ccc2c(c1)OCO2`, for which the pIC50 in data set [1] was < 2.96; in data set [2], 4.21.

Consider `COc1ccc(/C=N/NC(=O)/C=C/c2ccccc2)cc1OC`, for which the figures for the pIC50 in data set [1] and in data set [2] were < 2.96 and < 4.00, respectively.

On to `COc1ccc(/C=N/NC(=O)/C=C/c2ccccc2)cc1O`, for which the pIC50 in data set [1] was < 2.96; in data set [2], < 4.00.

On to `COc1cc(/C=N/NC(=O)/C=C/c2ccccc2)ccc1O`, for which the results for the pIC50 in data set [1] and in data set [2] were 3.90 and 4.14, respectively.

`COc1cc(/C=N/NC(=O)/C=C/c2ccccc2)cc(OC)c1OC`: the pIC50 in data set [1] and in data set [2] was 4.15 throughout.

Turning to `COc1cc(/C=N/NC(=O)/C=C/c2ccccc2)cc([N+](=O)[O-])c1O`, the negative-log IC50 (pIC50) is < 2.96 in data set [1] and 4.40 in data set [2].

Consider `O=C(/C=C/c1ccc2c(c1)OCO2)N/N=C/c1ccccc1O`, for which the pIC50 in data set [3] is 3.55; in data set [5], 4.13; in data set [1] it was 5.25. Also, the selectivity ratio in data set [4] came to 50.

In the case of `COc1cc(/C=N/NC(=O)/C=C/c2ccc3c(c2)OCO3)cc([N+](=O)[O-])c1O`, the pIC50 in data set [1] is < 2.96.

The compound `COc1cc(/C=C/C(=O)N/N=C/c2ccccc2O)cc(OC)c1OC` gave a pIC50 in data set [1] of 4.10.

On to `COc1cc(/C=N/NC(=O)/C=C/c2cc(OC)c(OC)c(OC)c2)cc([N+](=O)[O-])c1O`, for which the pIC50 in data set [3] is 2.62; in data set [5] it was 4.34; in data set [1], 4.74. Also, the selectivity ratio in data set [4] was 134.

With `COc1cc(/C=C/C(=O)N/N=C/c2ccccc2O)cc([N+](=O)[O-])c1OC`, the pIC50 in data set [3] is 3.26; in data set [5], 4.08; in data set [1] it was 4.77. In data set [4], the selectivity ratio came out at 32.

Turning to `COc1cc(/C=N/NC(=O)/C=C/c2cc(OC)c(OC)c([N+](=O)[O-])c2)cc([N+](=O)[O-])c1O`, the figures for the pIC50 in data set [3], in data set [5] and in data set [1] were 2.73, 4.35 and 4.80, respectively. Moreover, in data set [4], the selectivity ratio worked out at 116.

In data set [1], `COc1ccc(/C=C/C(=O)N/N=C/c2ccccc2O)cc1OC` showed a pIC50 of 4.19.

`COc1ccc(/C=C/C(=O)N/N=C/c2cc(OC)c(O)c([N+](=O)[O-])c2)cc1OC`: in data set [1], the pIC50 is < 2.96.

In data set [1], `COc1cc(/C=C/C(=O)N/N=C/c2ccccc2)cc([N+](=O)[O-])c1O` showed a pIC50 of 4.10.

Consider `O=C(CCc1ccccc1)N/N=C/c1ccccc1O`, for which the pIC50 in data set [3] was 2.79; in data set [5], < 4.00; in data set [1], 4.74. For the same compound, in data set [4], the selectivity ratio amounted to 90.

`COc1cc(/C=N/NC(=O)CCc2ccccc2)cc([N+](=O)[O-])c1O`: the pIC50 in data set [1] was < 2.96.

As to `O=C(N/N=C/c1ccccc1O)c1ccc2ccccc2c1`, the negative logarithm of the IC50 (pIC50) in data set [1] was 4.03.

Take `COc1cc(/C=N/NC(=O)c2ccc3ccccc3c2)cc([N+](=O)[O-])c1O`: the pIC50 in data set [1] is 4.03.

As for `COc1ccc2cc(O)c(C(=O)N/N=C/c3c(O)ccc4ccccc34)cc2c1`, the pIC50 in data set [6] is 6.22.

Regarding `O=C(/C=C/c1ccc2c(c1)OCO2)c1ccc(Br)cc1`, the pIC50 in data set [6] was 4.70.

Consider `O=C(Cn1ccnc1[N+](=O)[O-])NCc1ccccc1` [BENZNIDAZOLE], for which the figures for the pIC50 in data set [3], in data set [1] and in data set [2] were 2.42, 4.97 and 6.91, respectively. In addition, the selectivity ratio in data set [4] came to 356.

The pIC50 is −log10 of the IC50, conventionally taken in molar units. Lower therefore signals a large IC50.
